Data published in ChEMBL document CHEMBL1152893, “Synthesis and in vitro trichomonicidal, giardicidal and amebicidal activity of N-acetamide(sulfonamide)-2-methyl-4-nitro-1H-imidazoles” (Eur J Med Chem, 2009).

Tests used:
Giardia intestinalis [1] = experiment: Antiparasitic activity against Giardia intestinalis IMSS:0696 trophozoites after 48 hrs by […]; format: functional, organism-based; conditions: Giardia duodenalis, IMSS:0696, 48 h
Summary of the method: (§1)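 Axenic trophozoites grown in modified TYI-S-33 with 10% calf serum and bovine bile; exposed 48 h at 37 °C to increasing compound concentrations, DMSO as negative control. Then washed, subcultured 48 h in fresh drug-free medium and counted. IC50 by Probit analysis; triplicate, repeated at least twice.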

Trichomonas vaginalis [2] = experiment: Antiparasitic activity against Trichomonas vaginalis GT3 trophozoites after 48 hrs by […]; format: functional, organism-based; conditions: GT3, 48 h; summary of the method: as §1
Trichomonas vaginalis [3] = experiment: Ratio of Benznidazole IC50 to compound IC50 for Trichomonas vaginalis GT3 trophozoites; format: functional
[4] = Selectivity index, ratio of CC50 for MDCK cells to IC50 for Giardia intestinalis IMSS:0696 trophozoites; format: functional
[5] = Cytotoxicity against MDCK cells after 72 hrs by MTT assay; format: cell-based, Canis lupus familiaris; conditions: dog
Summary of the method: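 MDCK cells in DMEM with 10% FBS and penicillin/streptomycin, 37 °C, 5% CO2. 1.5×10⁴ cells/well seeded; above 80% confluence, medium replaced and compounds added from 6.25 upward, DMSO final 0.05%. After 72 h, MTT added for 4 h at 37 °C. Formazan dissolved in acidified isopropanol (0.4 N HCl), OD 540 nm; untreated cells as negative control; CC50 calculated.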

Trichomonas vaginalis [6] = experiment: Ratio of 2-methyl-4(5)-nitroimidazole IC50 to compound IC50 for Trichomonas vaginalis GT3 trophozoites; format: functional
[7] = Selectivity index, ratio of CC50 for MDCK cells to IC50 for Trichomonas vaginalis GT3 trophozoites; format: functional
[8] = Selectivity index, ratio of CC50 for MDCK cells to IC50 for Entamoeba histolytica HM-1:IMSS trophozoites; format: functional
Entamoeba histolytica [9] = experiment: Amebicidal activity against Entamoeba histolytica HM-1:IMSS trophozoites after 48 hrs by […]; format: functional, organism-based; summary of the method: as §1
Giardia intestinalis [10] = experiment: Ratio of 2-methyl-4(5)-nitroimidazole IC50 to compound IC50 for Giardia intestinalis IMSS:0696 trophozoites; format: functional, Giardia duodenalis
Giardia intestinalis [11] = experiment: Ratio of Benznidazole IC50 to compound IC50 for Giardia intestinalis IMSS:0696 trophozoites; format: functional, Giardia duodenalis
Entamoeba histolytica [12] = experiment: Ratio of 2-methyl-4(5)-nitroimidazole IC50 to compound IC50 for Entamoeba histolytica HM-1:IMSS trophozoites; format: functional

Row | IC50 (Giardia intestinalis [1]) | IC50 (Trichomonas vaginalis [2]) | Structure (SMILES) | Ratio IC50 (Trichomonas vaginalis [3]) | Ratio CC50/IC50 [4] | CC50 at 72 h [5] | Ratio IC50 (Trichomonas vaginalis [6]) | Ratio CC50/IC50 [7] | Ratio CC50/IC50 [8] | IC50 (Entamoeba histolytica [9]) | Ratio IC50 (Giardia intestinalis [10]) | Ratio IC50 (Giardia intestinalis [11]) | Ratio IC50 (Entamoeba histolytica [12])
1 | 16 µM | 9.18 µM | Cc1nc([N+](=O)[O-])cn1CC(=O)Nc1ccc(Cl)cc1 | 2 | 40 | 642 µM | 5 | 70 | 35 | 18.1 µM |  |  | 
2 | 6.55 µM | 8.41 µM | COc1ccc(S(=O)(=O)n2cc([N+](=O)[O-])nc2C)cc1 |  | 49 | 321 µM |  | 38 | 38 | 8.56 µM | 2 | 2 | 
3 | 15.4 µM | 6.63 µM | Cc1nc([N+](=O)[O-])cn1CC(=O)Nc1ccc([N+](=O)[O-])cc1 |  | 52 | 798 µM |  | 120 | 52 | 15.3 µM |  |  | 
4 | 22.6 µM | 18.6 µM | O=C(Cn1ccnc1[N+](=O)[O-])NCc1ccccc1 [BENZNIDAZOLE] |  |  |  |  |  |  | 4.27 µM |  |  | 
5 | 37.6 µM | 67.4 µM | Cc1nc([N+](=O)[O-])cn1CC(=O)Nc1cccc(C(F)(F)F)c1 |  | 12 | 435 µM |  | 6 | 15 | 29.1 µM |  |  | 
6 | 11.2 µM | 14.2 µM | Cc1nc([N+](=O)[O-])cn1CC(=O)Nc1ccc(C#N)cc1 |  | 60 | 672 µM | 3 | 47 | 16 | 41.2 µM |  | 2 | 
7 | 20.2 µM | 8.73 µM | CC(=O)Nc1ccc(S(=O)(=O)n2cc([N+](=O)[O-])nc2C)cc1 |  | 51 | 1030 µM |  | 118 | 265 | 3.89 µM |  |  | 2
8 | 49.1 µM | 24.6 µM | Cc1nc([N+](=O)[O-])cn1CC(=O)Nc1ccccc1 |  | 23 | 1140 µM |  | 46 | 43 | 26.6 µM |  |  | 
9 | 17.7 µM | 7.98 µM | Cc1nc([N+](=O)[O-])cn1CC(=O)NCc1ccccc1 | 2 | 4 | 77.5 µM | 5 | 10 | 20 | 3.96 µM |  |  | 2
10 | 12 µM | 12.5 µM | Cc1nc([N+](=O)[O-])cn1S(=O)(=O)c1ccccc1 |  | 106 | 1270 µM |  | 101 | 188 | 6.74 µM |  |  | 
11 | 15.3 µM | 7.62 µM | Cc1nc([N+](=O)[O-])cn1S(=O)(=O)c1ccc(Cl)cc1 |  | 38 | 578 µM |  | 76 | 144 | 4.03 µM |  |  | 
12 | 22 µM | 37 µM | Cc1nc([N+](=O)[O-])cn1CC(=O)Nc1c(Cl)cccc1Cl |  | 18 | 396 µM |  | 11 | 16 | 25.3 µM |  |  | 
13 | 14 µM | 9.96 µM | Cc1ccc(S(=O)(=O)n2cc([N+](=O)[O-])nc2C)cc1 |  | 71 | 988 µM |  | 99 | 278 | 3.55 µM |  |  | 2
14 | 5.36 µM | 0.29 µM | Cc1ncc([N+](=O)[O-])n1CCO [METRONIDAZOLE] |  |  | 68 µM |  |  |  |  |  |  | 
15 | 7.5 µM | 2.93 µM | Cc1nc([N+](=O)[O-])cn1S(=O)(=O)c1ccc([N+](=O)[O-])cc1 | 6 | 82 | 611 µM | 14 | 209 | 84 | 7.28 µM | 2 | 2 | 
16 | 21 µM | 5.61 µM | Cc1nc([N+](=O)[O-])cn1CC(=O)Nc1ccc(F)cc1 | 3 | 39 | 828 µM | 6 | 148 | 74 | 11.2 µM |  |  | 
17 | 10.6 µM | 11.5 µM | Cc1nc([N+](=O)[O-])cn1S(=O)(=O)c1ccc(F)cc1 |  | 77 | 813 µM |  | 71 | 183 | 4.44 µM |  |  | 
